# Screening results as filed in PubChem BioAssay.
# This is a sample that favours compounds with a hit; in the whole collection about 3.5% have one here.
# FN deposition inh: fibronectin deposition inhibition; AH1F fibroblasts, Alexa488-fibronectin deposition fluorescence, overnight; inhibition, % at 12.6 µM; actives 0.086% (n = 350,000);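 active = mean inhibition across replicates of 30% or more, regardless of how many single replicates reach that level; inconclusive = mean under 30% yet at least half of replicates reach 30%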;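 also: positive control wells lacked labelled fibronectin entirely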
#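 Measured by – fluorescence 485/525 nm · System – AH1F fibroblast monolayer, labelled fibronectin deposition · Amount – 10000 cells per well · Buffer or medium – serum-reduced DMEM (2% serum) · Doses – single dose, pinned · Also added – fluorescent fibronectin at 24 nM final · Schedule – 1 h cell attachment, overnight exposure to compound and label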
# Env fusion inh: blocks HIV Env-driven cell-cell fusion | HeLa-JRFL Env/CEM21 cell fusion, luciferase | inhibition, % at 12.3 µM | AID 651610 | actives 1.1% (n = 360,000);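 active = mean replicate inhibition score of at least 50 and every replicate individually at or above 50; inconclusive = only one of the two criteria met; inactive = mean below 50 and not all replicates reaching 50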;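 also: 0% = plate neutral controls and 100% = maraviroc near 300 nM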
# PglD inh: inhibitors of Campylobacter jejuni PglD acetyltransferase; purified PglD enzyme, DTNB colorimetric CoA detection; inhibition, % at 12.5 µM; actives 0.098% (n = 360,000); AID 602405; in the data active = inhibition above about 16%, passing the limit was not always enough; inconclusive = no clear call, values can overlap the other calls
# DENV2 CPE rescue: protects cells from dengue virus 2 cytopathic effect | actives 1.7% (n = 350,000) | DENV2-infected cells, cytopathic effect rescue, plate reader | CPE inhibition, % at 9.99 µM | AID 651640; in the data active = CPE inhibition above about 20%, passing the limit was not always enough; inconclusive = no clear call, values can overlap the other calls; tested in BHK-21 cells;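 also: 0% = median of neutral control wells and 100% = median of positive control wells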
# Ecoli rRNA inh: selective bacterial rRNA inhibition in E. coli; E. coli WT GFP vs humanized-ribosome RFP mutants, fluorescence, 24 h; hits give low values; DMSO median 0, no signal -100; GFP signal change (wild-type ribosome), % (concentration not given with the values); actives 1.6% (n = 350,000); AID 720706;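 active = significant combined selectivity score with lowered wild-type GFP, culture density cut under 30%, mutant RFP and density less affected; inactive = any of these conditions unmet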
# PGC1a acetyl inh: modulators of PGC1a acetylation; inhibition, % at 15.6 µM; U2OS PGC1a acetylation, AlphaScreen anti-acetyl-lysine; with virally co-expressed GCN5 acetyltransferase; AID 651687; actives 0.17% (n = 350,000);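 active = every replicate shows inhibition of at least 40%; inconclusive = mean inhibition at least 40% but some replicate below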;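 also: 0% = neutral control wells and 100% = positive control wells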
# Starred values were filed as active, the others as inactive; u = inconclusive; x = no result given; ! = not confirmed by another sample; [ ] = remark or other dose.
SMILES,FN deposition inh,Env fusion inh,PglD inh,DENV2 CPE rescue,Ecoli rRNA inh,PGC1a acetyl inh
COc1ccc2ccccc2c1/C=N/NC(=O)c1ccccc1F,1,-11,-5,44*,-1,12
CCCOc1ccc2ccccc2c1/C=N/n1cnnc1,4,91*,-3,x,x,-24
Cc1nn(Cc2c(F)c(F)c(F)c(F)c2F)c(C)c1NC(=O)c1ccc(COc2ccc(Cl)cc2Cl)o1,-13,68*,x,x,x,x
COCCNC(=S)N1CCN(c2nc3ccccc3s2)CC1,-21,11,x,4,-26*,x
C[C@@H]1CN([C@@H](C)CO)C(=O)CCCn2cc(nn2)CO[C@@H]1CN(C)S(=O)(=O)c1ccc2c(c1)OCCCO2,-1,x,2,u,-1,-4
COc1c2c(cc3c1c(=O)c1ccccc1n3C)OCO2,x,x,x,-6,x,x
C[C@@H]1CN([C@H](C)CO)C(=O)c2cc(NS(=O)(=O)c3ccccc3)ccc2O[C@@H](C)CCCCO[C@@H]1CN(C)S(=O)(=O)c1cn(C)cn1,-10,8[16.7 µM],1,-15,-1,8
O=C(C1CCCC1)N1CC[C@@H]2[C@H]1c1cc(Br)ccc1N[C@@H]2CO,10,x,x,-7,-5,12
COc1ccc(NC(=O)N(C)C[C@@H]2Oc3c(NC(=O)Nc4c(C)noc4C)cccc3C(=O)N([C@H](C)CO)C[C@@H]2C)cc1,x,x,0,20,3,-1
CC(C)C1Cc2[nH]c(=S)[nH]c(=O)c2C(c2ccc(Cl)cc2)O1 (centres undefined),-6,22,-2,-6,-3,-35
CC(C)NC(=O)N(C)C[C@@H]1Oc2ncc(C#Cc3ccc(F)cc3)cc2C(=O)N([C@@H](C)CO)C[C@H]1C,4,-7[16.7 µM],-2,25*,-2,0
CC(=O)c1c(C)nc(-c2ccc(Cl)cc2)nc1N,x,-34,x,-2,21,x
CCn1c(=NC(=O)CS(=O)(=O)c2ccccc2)sc2cccc(OC)c21,-3,57*,-3,-6,12,x
COc1ccc(C2=Nc3ccccc3NC(=O)C2N(Cc2ccccc2)C(=O)C2=NNC(=O)CC2)cc1 (centres undefined),0,-8,-3,-7,-23*,-1
C[C@@H]1CCCCO[C@H](CN(C)S(=O)(=O)c2ccc(Cl)cc2)[C@@H](C)CN([C@H](C)CO)C(=O)c2cc(NC(=O)Nc3ccc(F)cc3)ccc2O1,-8,16[16.7 µM],1,8,2,10
CO[C@H]1CN(C)C(=O)c2ccc(NC(=O)NC(C)C)cc2OC[C@H](C)N(Cc2ccc(-c3ccccn3)cc2)C[C@H]1C,3,x,0,68*,-4,2
C[C@H](CO)N1C[C@H](C)[C@H](CN(C)Cc2cccc(F)c2)Oc2ncc(C3=CCCCC3)cc2C1=O,-14,x,x,23*,4,0
Cc1c(CCC(=O)O)c(=O)oc2c(C)c3occ(-c4ccc(Br)cc4)c3cc12,3,3,-2,-10,-16*,x
CCCN1C[C@H](C)[C@H](OC)CN(C)C(=O)c2cc(NC(=O)Nc3ccccc3F)ccc2OC[C@H]1C,3,11[16.7 µM],-1,1,1,8
CCN(CC)CCCN(C(=O)c1ccccc1C)c1nc(-c2ccc(OC)cc2)cs1,6,1,2,8,-10,-22
C[C@@H]1CN([C@H](C)CO)C(=O)c2cccc(NC(=O)c3nc4ccccc4s3)c2O[C@@H]1CN(C)C(=O)Nc1ccc2c(c1)OCO2,-3,x,4,-2,0,-4
Cc1ccc(O)c(-c2cc(C(=O)Nc3ccc(S(=O)(=O)Nc4nccc(C)n4)cc3)[nH]n2)c1,-12,20,1,0,-29*,-1
Nc1nc(F)nc2c1ncn2[C@@H]1O[C@H](CO)[C@@H](O)[C@@H]1O,x,62*,-5,0,x,-14
NC(=O)c1sc2nc(-c3ccccc3)c3c(c2c1N)CCCC3,-16,17,-1,-1,-13,-10
Cc1nc(C)c(C(=O)O)c(-c2ccsc2)c1C(=O)O,0,4,3,-2,12,-6
SMILES,FN deposition inh,Env fusion inh,PglD inh,DENV2 CPE rescue,Ecoli rRNA inh,PGC1a acetyl inh
C[C@@H]1CN([C@@H](C)CO)C(=O)CCCn2nncc2CO[C@@H]1CN(C)CC1CC1,-9,x,2,14,2,0
C[C@H](CO)N1C[C@H](C)[C@@H](CN(C)CC2CCCCC2)Oc2ccc(NC(=O)CCCN(C)C)cc2C1=O,x,11[16.7 µM],-10,10,3,-8
CCC(=O)Nc1ccc2c(c1)C(=O)N(C)C[C@@H](OC)[C@@H](C)CN(C(=O)c1cnccn1)[C@@H](C)CO2,-1,x,-5,29*,0,-6
CCCCc1nc2cc(C(=O)NCc3nccn3CC)ccc2o1,8,-19,-4,u,-2,1
COc1ccccc1NC(=O)N1C[C@H]2[C@@H](c3ccccc31)[C@@H](CO)N2C(C)=O,x,x,6,4,4,0
COc1ccc(-c2ccc([C@H]3[C@H](CO)N4CCCCN(C(=O)NC(C)C)C[C@@H]34)cc2)cc1,x,x,0,40*,-2,-6
Cc1noc(C)c1NC(=O)N(C)C[C@H]1Oc2ccc(NS(=O)(=O)c3ccc(Cl)cc3)cc2CC(=O)N([C@@H](C)CO)C[C@H]1C,x,-4[16.7 µM],3,-4,6,5
CC(=O)Nc1cccc(OCCCNC(=O)c2ccc(C(C)(C)C)cc2)c1,1,-9,0,31*,-2,-7
Cc1ccc(S(=O)(=O)N(C)C[C@H]2Oc3ccc(NC(=O)c4ccncc4)cc3C(=O)N([C@H](C)CO)C[C@H]2C)cc1,x,x,3,42*,-1,1
C[C@@H]1CN([C@H](C)CO)C(=O)c2cccc(NS(=O)(=O)c3ccc(F)cc3)c2O[C@H]1CN(C)Cc1ccc(C(F)(F)F)cc1,x,39[16.7 µM],-2,12,1,-10
Clc1ccc(CN2CCN(c3ncnc4scc(-c5cccs5)c34)CC2)cc1,-1,66*,-1,x,x,2
O=C(Nc1cccc(C(F)(F)F)c1)Nc1nnc([C@H]2C[C@H](O)[C@@H](CO)O2)s1,0,25,0,8,-5,-15
COc1ccc(S(=O)(=O)N(C)C[C@H]2Oc3ncc(-c4ccncc4)cc3C(=O)N([C@H](C)CO)C[C@H]2C)cc1,-4,-17[16.7 µM],-1,19,-6,-9
